Only a selection was taken, and hits are over-represented in it overall.
T cell modulator = modulators of CD8 T cell-vesicle binding, primary screen, mouse 2C CD8+ T cells, flow cytometry; 2C CD8+ T cell-vesicle binding; active compounds read low; response (vesicle binding), % at 7 µM; 0.068% of 330,000 active; AID 2052, 2009;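 active = response, share of CD8 T cells binding vesicles, and their 90th percentile fluorescence all below set limits, cut at about 80% in these data, passing the limit was not always enough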;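 also: values below 100% mean blocked vesicle binding to the CD8+ T cells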
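Benchmarks: naked versus QL9-loaded vesicles / Assay system: purified 2C TCR transgenic mouse naive CD8+ T cells / Technique: high-throughput flow cytometry with anti-B7-1 and anti-CD8 staining / Timing: Cell–vesicle co-incubation 1.5 h at 37 °C, staining 20 min on ice / Read-out: percent CD8+ FL2 mean versus row control / Probe or stimulus: QL9-loaded Drosophila micro-vesicles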
ALR H2O2 inh = inhibitors of human ALR sulfhydryl oxidase, primary screen, biochemical, H2O2 detection, HRP-luminol luminescence, single point; AID 485317, 2010; purified ALR, DTT oxidation; 3.8% of 290,000 active; inhibition, % (test concentration not listed);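 active = mean replicate inhibition above about 79%, with every replicate also reaching it, limit read from the data; inconclusive = only one of the two criteria met; inactive = mean below limit and not every replicate reaching it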
Target sequence (P55789 whole entry, looked up): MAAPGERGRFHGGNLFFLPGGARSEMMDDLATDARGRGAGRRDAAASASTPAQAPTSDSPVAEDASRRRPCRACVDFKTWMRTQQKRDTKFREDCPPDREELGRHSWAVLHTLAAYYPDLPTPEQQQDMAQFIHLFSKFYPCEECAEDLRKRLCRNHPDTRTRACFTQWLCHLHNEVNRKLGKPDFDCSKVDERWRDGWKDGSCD
Glyco luc inh = increase of ERlucT glycosylation luciferase signal, primary screen, N-linked glycosylation inhibitor project, D54 ERlucT cells, luminescence, set 2; 0.23% of 360,000 active; D54 ERlucT glycosylation luciferase reporter, 24 h; percent of 100 nM tunicamycin response; reporter increase, % at 12.5 µM; AID 588692, 2011;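 active = mean luciferase reporter signal, scaled so untreated is 0 and the glycosylation-blocking control 100, at or above a set limit in every replicate; inconclusive = mean reaches the limit but not every replicate does; inactive = mean below the limit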;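 also: luciferase carries N-glycosylation sites so blocking glycosylation raises the light; 0% = median of neutral control wells and 100% = median of 100 nM tunicamycin wells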
Active calls of the source: *; i = inactive; ? = inconclusive; · = no result shown.

SMILES	T cell modulator	ALR H2O2 inh	Glyco luc inh
Cc1ccc2nc3sc(C(=O)Nc4c(C)[nH]c(=O)[nH]c4=O)c(N)c3cc2c1	167.8	-0.9	1.5
Cc1nc(C(F)(F)F)ccc1C(=O)N1CCC1(C)C(=O)NS(=O)(=O)c1ccc2ccccc2c1 (configuration not stated)	·	·	1.6
O=C(CC1C(=O)NCCN1Cc1ccc(F)c(F)c1)NCCn1cccn1 (configuration not stated)	248.8	-3.5	0.4
COc1ccc(N2CCN(CC(O)COc3ccc(C)c(C)c3)CC2)cc1 (configuration not stated)	263.1	97.5*	-0.5
C=CCN1C(=O)/C(=C\c2ccc(Cl)cc2)N=C1SCC(=O)NC1CCCCC1	181.1	2.2	0.4
O=C(COC(=O)c1cccc(Cl)c1)Nc1cccc(S(=O)(=O)NC2=NCCC2)c1	547.8	2.6	4.2
Cc1cc(N2CCN(C/C=C/c3ccccc3)CC2)n2ncnc2n1	600.7	-2.8	-0.5
CC(NC(=O)Nc1ccc(O)cc1)(C(F)(F)F)C(F)(F)F	493.6	98.4*	4.4
O=C(NC1=NCCS1)c1cccc(S(=O)(=O)N2CCOCC2)c1	329.2	·	0.4
CC(=O)Nc1ccc(S(=O)(=O)Nc2cc(S(=O)(=O)N3CCCCC3)ccc2O)cc1	·	·	2.0
CC(=O)Nc1ccc(SCC(=O)c2cc(C)n(-c3ccccc3)c2C)cc1	259.2	98.9*	-12.5
C[N+]1(CC(=O)NNc2c3ccccc3nc3ccccc23)CCOCC1	256.1	98.7*	·
Brc1ccccc1-n1nnc(-c2nccs2)n1	·	-5.6	-4.1
COc1ccc(-c2nn(-c3ccccc3)cc2C(=O)NC2CCC(C)CC2)cc1 (configuration not stated)	336.7	-3.8	0.2
CN1CCc2cc3c(c4c2[C@H]1[C@H](O)c1ccccc1-4)OCO3	·	-33.8	33.5*
Cc1ccc(C)c(S(=O)(=O)N2CCN(C(=O)CCC(=O)c3cc(C)sc3C)CC2)c1	262.8	-12.1	0.5
O=C(CCl)N(c1ccccc1)c1c[nH]c2ccccc12	436.4	61.7	-6.6
O=C(O)CCN1c2ccccc2Sc2ccccc21	186.4	82.1*	-2.1
Cc1ccccc1C(=O)Nc1nnc(SCC(=O)NC2CC2)s1	375.0	6.8	-8.8
CC(C)(C)CC(C)(C)Nc1c(-c2ccc(O)cc2)nc2cnccn12	554.4	99.9*	-4.1
CSc1ccc(CN2CCC2(C)C(=O)Nc2ccc3c(c2)OCO3)cc1 (configuration not stated)	·	·	1.5
CCCCN(C(=O)c1cc(S(=O)(=O)N2CCCCCC2)ccc1OC)c1ccccc1	51.3	1.0	-6.1
O=c1c(C(c2c(O)nc3n(c2=O)CCS3)c2cccc3ccccc23)c(O)nc2n1CCS2	741.9	96.1*	-2.4
CCC(Sc1nc2ncccc2[nH]1)C(=O)N1CCOCC1 (configuration not stated)	420.0	-3.7	3.1
CCOc1ccc(Cn2c(C)nc([N+](=O)[O-])c2SCC(O)CCl)cc1[N+](=O)[O-] (configuration not stated)	578.3	0.5	4.1
SMILES	T cell modulator	ALR H2O2 inh	Glyco luc inh
CC(=O)c1ccc(S(=O)(=O)N2CCN(C(=O)c3ccc(COc4ccccc4)o3)CC2)cc1	·	·	-5.4
CN(C)S(=O)(=O)c1ccc(Cl)c(C(=O)NC2=NCCS2)c1	202.1	-7.3	1.8
O=C(NCc1ccccn1)c1cccc(S(=O)(=O)N2CCCCC2)c1	417.2	·	0.3
Cn1sc(NC(=O)c2ccc(Cl)cc2)nc1=O	422.2	97.2*	-1.2
CCOC(=O)c1ncccc1NC(=O)CC(=O)Nc1cccnc1C(=O)OCC	549.1	23.8	0.2
Cc1nc(SCc2cccc(F)c2)[nH]c(=O)c1C#N	200.6	83.7*	5.1
Nc1ccc2nc(-c3cccc(-c4nc5ccc(N)cc5[nH]4)c3)[nH]c2c1	·	98.7*	-0.4
Cc1ccc(-c2nc3c(Cl)cc(C(F)(F)F)cn3c2Cc2cccc(F)c2)cc1	·	·	-2.3
Nc1nnnn1/N=C/c1cccc(O)c1	251.8	3.5	4.0
CCc1cc(=O)oc2c3c(cc(OCC(=O)NCCN4CCOCC4)c12)OC(C)(C)CC3	526.5	0.1	4.8
CCc1cc(=O)oc2c3c(cc(OCC(=O)NC4CC4)c12)OC(C)(C)CC3	233.4	-2.6	2.4
COc1ccccc1-c1cc(C(=O)Nc2c(C)n(C)n(-c3ccccc3)c2=O)no1	100.7	96.9*	0.8
CCCNC(=O)C1(C)CCCN(C(=O)CN2C(=O)c3ccccc3C2=O)C1 (configuration not stated)	·	·	0.2
COc1cc(/C=N/Nc2nc(C)cc(C)n2)ccc1O	·	·	0.8
O=C(O)CCn1c2c(c3ccccc31)CCCC2	556.9	99.1*	-0.7
O=[n+]1cc(-c2cc3ccccc3o2)n([O-])c2c1CCCC2	176.7	98.0*	0.5
Cc1cccc(NC(=O)COc2cccc3c2CCN(C)C3=O)c1C	237.1	-8.2	-0.6
COc1ccccc1C(=O)NCCC(=O)N(C)CC(=O)Nc1ccc(N2CCOCC2)cc1	273.4	98.7*	0.7
O=C(O)c1cccc(-n2c(/C=C/c3ccc([N+](=O)[O-])cc3)nc3ccccc3c2=O)c1	252.4	16.7	-0.5
CCc1cccc(CC)c1-n1c(SCC(=O)N2CCc3ccccc3C2)nnc1-c1cccnc1	470.5	0.3	-1.9
COc1ccccc1C(=O)NC(=O)COC(=O)C1CCC1	332.9	1.9	1.4
Cc1ccc(NC(=O)CSc2nc3ccccc3c(=O)n2Cc2cccs2)cc1	112.7	-36.7	-3.0
Cc1nc(SCC(=O)c2cc(C)n(C3CC3)c2C)c2ccccc2n1	·	·	0.4
c1ccc2[nH]c(CSc3nc4ccccc4s3)nc2c1	282.5	-7.0	-2.7
O=C(CSc1ccc(-c2ccc3c(c2)OCO3)nn1)Nc1nccs1	275.4	-10.4	-6.5
SMILES	T cell modulator	ALR H2O2 inh	Glyco luc inh
CC(=O)Nc1ccc(NC(=O)CC(c2ccccc2)c2ccccc2)cc1	188.2	-10.5	0.6
O=C1NN(c2cccc(Br)c2)C(=O)/C1=C\c1ccc(O)cc1	74.1	97.6*	2.1
CCCC(=O)n1nc(-c2ccc(C)cc2)nc1NCc1ccco1	240.1	89.6*	0.0
COC(=O)CSc1ccc2c(N)c(C(=O)OC)sc2c1	280.1	99.5*	0.4
CCOC(=O)CSC1=C(C#N)C(=O)NC(c2ccc(OC)cc2)S1 (configuration not stated)	284.3	98.2*	3.5
COc1cc(/C=N/Nc2ccc(Cl)nn2)cc(OC)c1O	206.3	94.5*	3.4
Nc1ccc(Sc2cnn(-c3ccccc3)c(=O)c2Cl)cc1	118.6	91.8*	-7.9
COCCn1c(=N)c(C(=O)NCCc2ccccc2)cc2c(=O)n3cccc(C)c3nc21	853.1	-0.5	0.1
CC(C)(C)c1nnc2sc(SCC(=O)c3ccccc3)nn2c1=O	192.3	98.4*	4.6
Cc1nn(C(C)C(=O)NCCc2ccco2)c(=O)c2nn(-c3ccccc3)c(C)c12 (configuration not stated)	267.2	8.8	1.3
O=S(=O)(c1ccc(-c2csc(-c3cccnc3)n2)cc1)N1CCCCC1	220.1	62.0	-1.9
O=C(CNC(=O)c1cccnc1)N/N=C/c1ccc(O)cc1O	365.3	77.9*	1.8
CCOc1ccc(/C(O)=C2/C(=O)C(=O)N(c3nc(C)c(C)s3)C2c2ccco2)cc1 (configuration not stated)	175.7	-0.2	1.2
Cc1ccnc(NS(=O)(=O)c2cc(C(F)(F)F)ccc2Cl)c1	379.0	-8.3	·
